In publication PMC3207261 (European journal of nuclear medicine and molecular imaging, 2010):
Several values for one entry are separate records, joined by “and”; a condition that tells them apart may be missing. Identical values can stand only once. Entries after “also recorded” stand apart in the source; their conditions may differ. Like-named read-outs stand apart in the source and are kept apart here. Marks after values point to notes of the source that are not given here.

Legend:
[1] = cited from earlier work
[2] = Radiation dose of other ^18F-labeled radioligands; assay type: in vivo; conditions: approximate effective dose calculated from the reported doses of individual organs
[3] = Residence times of source organs from whole-body imaging; assay type: in vivo, humans; conditions: mean±SD
Summary of the method: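 Residence time = area under each organ's time–activity curve (fraction of injected activity). Decay correction was removed and recovery correction applied (first-frame body activity vs dose-calibrator value). Area was trapezoidal to end of imaging, then physical decay only to infinity. Right-lung activity was scaled by the lung mass ratio 1:1.87. Organs spanning beds used the timing of their main bed position.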

[4] = assay type: in vivo, humans
[5] = Whole-body PET biodistribution after intravenous injection of ^18F-SP203; assay type: in vivo, humans
Summary of the method: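 Seven healthy volunteers (3 female, 4 male) received 141±41 MBq i.v. 2-D dynamic whole-body PET covered seven 15-cm bed positions (head to upper thigh) in 16 frames (15 s–4 min), 300 min total, including three 30-min rest periods. OSEM reconstruction with attenuation and scatter correction. Regions were drawn per coronal slice (high-uptake organs) or on summed slices (low-uptake). Uptake was expressed as % injected activity, mean±SD.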

[6] = tested on: glutathione S-transferase; conditions: both in vitro and in vivo, via glutathione S-transferase, ref [16]; cited from earlier work
mGluR5 = conditions: late time points; ref [3]; cited from earlier work
[7] = Radiation absorbed doses by Medical Internal Radiation Dose scheme; assay type: in vivo, humans
Summary of the method: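 Mean residence times of seven subjects were entered for a 70-kg adult male model. Red marrow residence came from the lumbar vertebrae, with all vertebral activity assigned to marrow, × 100/11.7. […] Bladder used the dynamic model with a 2.4-h voiding interval. Maximal injectable activity was derived from dose per MBq against the annual dose limits.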

[8] = ref Communication from R.M. Kessler

## N[C@@H](Cc1cc(O)c(O)cc1[18F])C(=O)O [^18F-FDOPA]
[1]; ref [24]
  Dose to red marrow: 10.5 μSv/MBq
  Effective dose: 19.9 μSv/MBq

## COC(=O)[C@H]1[C@@H](c2ccc(Cl)cc2)C[C@@H]2CC[C@H]1N2CC[18F] [^18F-FECNT]
[1]; ref [21]
  Dose to red marrow: 16.1 μSv/MBq
  Effective dose: 15.8 μSv/MBq

## COC(=O)[C@H]1[C@@H](c2ccc(I)cc2)C[C@@H]2CC[C@H]1N2CCC[18F] [^18F-FPCIT]
[2]; ref [25]
  Effective dose: ~8.6^a μSv/MBq
[1]; ref [25]
  Dose to red marrow: 5.1 μSv/MBq

## C=CCN1CCC[C@H]1CNC(=O)c1cc(CCC[18F])cc(OC)c1OC [^18F-Fallypride]
[1]; [8]
  Dose to red marrow: 19.5 μSv/MBq
  Effective dose: 21.1 μSv/MBq

## Fc1ncccc1OC[C@@H]1CCN1 [^18F-Fluoro-A-85380]
[1]; ref [23]
  Dose to red marrow: 14.1 μSv/MBq
  Effective dose: 23.7 μSv/MBq

## C[C@]12CCC(=O)C[C@@H]1CC[C@@H]1[C@@H]2CC[C@]2(C)[C@@H](O)[C@@H]([18F])C[C@@H]12 [^18F-Fluorodihydrotestosterone]
[2]; ref [20]
  Effective dose: ~12.5^a μSv/MBq
[1]; ref [20]
  Dose to red marrow: 18.7 μSv/MBq

## Cc1cn([C@H]2C[C@H]([18F])[C@@H](CO)O2)c(=O)[nH]c1=O [^18F-Fluorothymidine]
[2]; ref [19]
  Effective dose: ~15.5^a μSv/MBq
[1]; ref [19]
  Dose to red marrow: 24.0 μSv/MBq

## CNc1ccc(-c2nc3ccc(O)cc3s2)cc1[18F] [^18F-GE067]
[1]; ref [22]
  Dose to red marrow: 15.3 μSv/MBq
  Effective dose: 33.8 μSv/MBq

## N#Cc1cc(F)cc(C#Cc2csc(C[18F])n2)c1 [^18F-SP203, 3-fluoro-5-(2-(2-^18F-(fluoromethyl)-thiazol-4-yl)ethynyl)benzonitrile]
[3]; brain, seven subjects
  Residence time, brain: 0.192 h and 0.192 ± 0.048 h
[3]; gallbladder, seven subjects
  Residence time, gallbladder: 0.018 h and 0.018 ± 0.009 h
[3]; heart, seven subjects
  Residence time, heart: 0.024 h and 0.024 ± 0.008 h
[3]; kidney, seven subjects
  Residence time, kidney: 0.037 ± 0.004 h
[3]; liver, seven subjects
  Residence time, liver: 0.091 h and 0.091 ± 0.015 h
[3]; lungs, seven subjects
  Residence time, lungs: 0.065 h and 0.065 ± 0.017 h
[3]; red marrow (from lumbar vertebrae x 100/11.7)
  Residence time, red marrow: 0.307 h and 0.307 ± 0.063 h
[3]; remainder of body
  Residence time, remainder of body: 1.585 ± 0.147 h
[3]; spleen, seven subjects
  Residence time, spleen: 0.014 h and 0.014 ± 0.004 h
[4]; 141±41 MBq (1.9±1.0 nmol SP203) i.v., subject reports, ECG, blood pressure, pulse rate, respiration rate
  Pharmacological effects during the 5-h scan: no pharmacological effects
[4]; acquired 7 to 24 h after radioligand injection
  Effects in blood and urine tests: no effects were noted
[5]; after injection
  Time of peak uptake in brain, kidneys, lungs, heart and spleen: ≤ 8 min
[5]; bone structures with vs without red marrow
  Distribution of radioactivity in the skeleton: most of the radioactivity was in bone structures that contain red marrow and not in those without red marrow; also recorded: the majority of activity in the human skeleton was in the red marrow rather than in bone itself; also recorded: most of the radioactivity was in bone structures that contain red marrow and not in bones without red marrow
[5]; brain, seven healthy humans, i.v.
  Peak uptake in brain: 11 % of injected activity
[5]; gallbladder
  Radioactivity accumulated in gallbladder (asymptote / maximum): 0.9 % of injected activity
  Time to reach asymptote / maximum in gallbladder: ≤ 100 min
[5]; heart
  Peak uptake in heart: 3.4 % of injected activity
[5]; judged from distribution of radioactivity in bone structures with various proportions of bone and red marrow
  Defluorination in humans: undergoes little defluorination
[5]; liver, seven healthy humans, i.v.
  Peak uptake in liver: 12.8±3.4 % of injected activity
[5]; lungs
  Peak uptake in lungs: 4.7 % of injected activity and 4.7±1.5 % of injected activity
[5]; red marrow
  Radioactivity accumulated in red marrow (asymptote): 14 % of injected activity
  Time to reach asymptote in red marrow: ≤ 100 min
[6]
  Defluorination in rat brain: defluorinated
mGluR5
  Radioactivity in the skull in human brain imaging: moderate uptake of radioactivity in the skull; also recorded: moderate amount of radioactivity accumulation in the skull
[7]; Europe, effective dose limit 10 mSv per year
  Maximal injectable activity per year: no more than 562 MBq
[7]
  Radiation dose, brain: 127.0 mrem/mCi
[7]; standard reference man
  Radiation dose, brain: 34.5 μSv/MBq

## FC(F)(F)c1nnnn1-c1ccc(OC[18F])c(CN[C@H]2CCCN[C@H]2c2ccccc2)c1 [^18F-SPARQ]
[1]; ref [7]
  Dose to red marrow: 15.8 μSv/MBq
  Effective dose: 29.3 μSv/MBq
